≈ marks a conversion by molar mass, not a printed value. Calls of active or inactive are those of the source. The calls are words filed in the database; no cut-off is given here.
Tests used:
[1] = tested on: Escherichia coli; assay: Antimicrobial activity against Escherichia coli ATCC 35218 after 24 hrs by broth micro serial dilution method; type: functional; details: ATCC 35218, 24 h
Summary of the method: (§1)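 This was broth microdilution in autoclaved Mueller-Hinton broth. 150 µL of compound per well was serially diluted […], and 50 µL of test organism was added. Plates were incubated 24 h at 37 °C and optical density was read.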

[2] = tested on: Salmonella typhi; assay: Antimicrobial activity against Salmonella typhi ATCC 23564 after 24 hrs by broth micro serial dilution method; type: functional, Salmonella enterica subsp. enterica serovar Typhi; details: Salmonella enterica, ATCC 23564, 24 h
[3] = tested on: Bacillus cereus; assay: Antimicrobial activity against Bacillus cereus MTCC 7350 assessed as diameter of inhibition zone at 40 uM after 24 hrs by Kirby -Baur disc diffusion method; type: functional
Summary of the method: (§2)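 Kirby-Bauer disc diffusion was used. Acetone stocks (160 µM) were serially doubled down to 80, 40 and 20 µM. 4 µL of each went onto 5 mm sterile paper discs, which were dried 30 min at 50 °C. Inoculum was 1.5 × 10⁸ CFU/mL diluted to 3 × 10² CFU/mL, and 50 µL was spread on Mueller-Hinton agar. After 24 h at 37 °C the inhibition-zone diameter was measured. Ciprofloxacin served as positive control.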

[4] = tested on: Pseudomonas aeruginosa; assay: Antimicrobial activity against Pseudomonas aeruginosa ATCC 15499 assessed as diameter of inhibition zone at 20 uM after 24 hrs by Kirby -Baur disc diffusion method; type: functional; summary of the method: as §2
[5] = tested on: Pseudomonas aeruginosa; assay: Antimicrobial activity against Pseudomonas aeruginosa ATCC 15499 after 24 hrs by broth micro serial dilution method; type: functional; details: ATCC 15499, 24 h; summary of the method: as §1
[6] = tested on: Bacillus cereus; assay: Antimicrobial activity against Bacillus cereus MTCC 7350 assessed as diameter of inhibition zone at 20 uM after 24 hrs by Kirby -Baur disc diffusion method; type: functional; summary of the method: as §2
[7] = tested on: Staphylococcus aureus; assay: Antimicrobial activity against Staphylococcus aureus ATCC 11632 assessed as diameter of inhibition zone at 40 uM after 24 hrs by Kirby -Baur disc diffusion method; type: functional; summary of the method: as §2
[8] = tested on: Salmonella typhi; assay: Antimicrobial activity against Salmonella typhi ATCC 23564 assessed as diameter of inhibition zone at 40 uM after 24 hrs by Kirby -Baur disc diffusion method; type: functional, Salmonella enterica subsp. enterica serovar Typhi; details: Salmonella enterica, ATCC 23564, 24 h; read-out: DIZ
[9] = tested on: Salmonella typhi; assay: Antimicrobial activity against Salmonella typhi ATCC 23564 assessed as diameter of inhibition zone at 20 uM after 24 hrs by Kirby -Baur disc diffusion method; type: functional, Salmonella enterica subsp. enterica serovar Typhi; details: Salmonella enterica, ATCC 23564, 24 h; read-out: DIZ
[10] = tested on: Pseudomonas aeruginosa; assay: Antimicrobial activity against Pseudomonas aeruginosa ATCC 15499 assessed as diameter of inhibition zone at 80 uM after 24 hrs by Kirby -Baur disc diffusion method; type: functional; details: ATCC 15499, 24 h, read-out: DIZ; summary of the method: as §2
[11] = tested on: Staphylococcus aureus; assay: Antimicrobial activity against Staphylococcus aureus ATCC 11632 assessed as diameter of inhibition zone at 20 uM after 24 hrs by Kirby -Baur disc diffusion method; type: functional; summary of the method: as §2
[12] = tested on: Staphylococcus aureus; assay: Antimicrobial activity against Staphylococcus aureus ATCC 11632 assessed as diameter of inhibition zone at 80 uM after 24 hrs by Kirby -Baur disc diffusion method; type: functional; details: ATCC 11632, 24 h, read-out: DIZ; summary of the method: as §2
[13] = tested on: Staphylococcus aureus; assay: Antimicrobial activity against Staphylococcus aureus ATCC 11632 after 24 hrs by broth micro serial dilution method; type: functional; details: ATCC 11632, 24 h; summary of the method: as §1
[14] = tested on: Escherichia coli; assay: Antimicrobial activity against Escherichia coli ATCC 35218 assessed as diameter of inhibition zone at 40 uM after 24 hrs by Kirby -Baur disc diffusion method; type: functional; summary of the method: as §2
[15] = tested on: Bacillus cereus; assay: Antimicrobial activity against Bacillus cereus MTCC 7350 after 24 hrs by broth micro serial dilution method; type: functional; details: MTCC 7350, 24 h; summary of the method: as §1
[16] = tested on: Escherichia coli; assay: Antimicrobial activity against Escherichia coli ATCC 35218 assessed as diameter of inhibition zone at 80 uM after 24 hrs by Kirby -Baur disc diffusion method; type: functional; details: ATCC 35218, 24 h, read-out: DIZ; summary of the method: as §2
[17] = tested on: Bacillus cereus; assay: Antimicrobial activity against Bacillus cereus MTCC 7350 assessed as diameter of inhibition zone at 80 uM after 24 hrs by Kirby -Baur disc diffusion method; type: functional; details: MTCC 7350, 24 h, read-out: DIZ; summary of the method: as §2
[18] = tested on: Pseudomonas aeruginosa; assay: Antimicrobial activity against Pseudomonas aeruginosa ATCC 15499 assessed as diameter of inhibition zone at 40 uM after 24 hrs by Kirby -Baur disc diffusion method; type: functional; summary of the method: as §2
[19] = tested on: Salmonella typhi; assay: Antimicrobial activity against Salmonella typhi ATCC 23564 assessed as diameter of inhibition zone at 80 uM after 24 hrs by Kirby -Baur disc diffusion method; type: functional, Salmonella enterica subsp. enterica serovar Typhi; details: Salmonella enterica, ATCC 23564, 24 h; read-out: DIZ
[20] = tested on: Escherichia coli; assay: Antimicrobial activity against Escherichia coli ATCC 35218 assessed as diameter of inhibition zone at 20 uM after 24 hrs by Kirby -Baur disc diffusion method; type: functional; summary of the method: as §2
[21] = tested on: Curvularia lunata; assay: Antifungal activity against Curvularia lunata MTCC 581 assessed as zone of inhibition at 80 uM after 48 hrs by disc diffusion method; type: functional; details: MTCC 581, 48 h, read-out: IZ
Summary of the method: (§3)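 Spores from 4-day potato dextrose agar cultures, suspended in sterile water at 1.5 × 10⁵ CFU/mL. 0.2 mL was spread on potato dextrose agar. 5 mm filter-paper discs soaked with test compound were laid on the lawn. Incubation was 48 h at 28 °C, then the inhibition zone was measured in mm. Fluconazole was the positive control and acetone the negative control.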

[22] = tested on: Trichoderma viride; assay: Antifungal activity against Trichoderma viride MTCC 1107 after 48 hrs; type: functional; details: MTCC 1107, 48 h
[23] = tested on: Mus musculus; assay: Antiinflammatory activity in mouse assessed as inhibition of carrageenan-induced increase in paw volume at 200 mg/kg administered 1 hr prior to carrageenan challenge measured after 3 hrs relative to control; type: functional
Summary of the method: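 Mice were fasted 2 h and placed in groups of five. Controls received saline i.p. Phenylbutazone was given at 100 mg/kg i.p., curcumin at 200 mg/kg i.p., and derivatives at 200 mg/kg. After 1 h, 0.1 mL of 1% carrageenan in saline was injected subplantar into the right hind paw. Paw volume was followed by plethysmometer for 3 h, and % inhibition was calculated as (Vc − Vt)/Vc × 100.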

[24] = tested on: Aspergillus niger; assay: Antifungal activity against Aspergillus niger MTCC 1108 assessed as zone of inhibition at 80 uM after 48 hrs by disc diffusion method; type: functional; summary of the method: as §3
[25] = tested on: Trichoderma viride; assay: Antifungal activity against Trichoderma viride MTCC 1107 assessed as zone of inhibition at 80 uM after 48 hrs by disc diffusion method; type: functional; details: MTCC 1107, 48 h, read-out: IZ; summary of the method: as §3
[26] = tested on: Aspergillus flavus; assay: Antifungal activity against Aspergillus flavus MTCC 1021 assessed as zone of inhibition at 80 uM after 48 hrs by disc diffusion method; type: functional; summary of the method: as §3
[27] = tested on: Aspergillus niger; assay: Antifungal activity against Aspergillus niger MTCC 1108 after 48 hrs; type: functional
[28] = tested on: QG-56; assay: Cytotoxicity against human QG56 cells after 24 hrs by MTT assay; type: functional, cell-based
Summary of the method: (§4)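 The MTT assay seeded 5 × 10⁴ cells per well and grew them 24 h in RPMI 1640 with compound at 2.5–200 µM. Medium without cells was the blank and adriamycin the positive control. MTT was added for 4 h at 37 °C, formazan was solubilised, and absorbance was read at 570 nm. IC50 is the concentration that cuts viability 50% against untreated cells.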

[29] = tested on: Curvularia lunata; assay: Antifungal activity against Curvularia lunata MTCC 581 assessed as zone of inhibition at 20 uM after 48 hrs by disc diffusion method; type: functional; summary of the method: as §3
[30] = tested on: HeLa; assay: Cytotoxicity against human HeLa cells after 24 hrs by MTT assay; type: functional, cell-based; summary of the method: as §4
[31] = tested on: Curvularia lunata; assay: Antifungal activity against Curvularia lunata MTCC 581 assessed as zone of inhibition at 40 uM after 48 hrs by disc diffusion method; type: functional; details: MTCC 581, 48 h, read-out: IZ; summary of the method: as §3
[32] = tested on: HepG2; assay: Cytotoxicity against human HepG2 cells after 24 hrs by MTT assay; type: functional, cell-based; summary of the method: as §4
[33] = tested on: Trichoderma viride; assay: Antifungal activity against Trichoderma viride MTCC 1107 assessed as zone of inhibition at 40 uM after 48 hrs by disc diffusion method; type: functional; details: MTCC 1107, 48 h, read-out: IZ; summary of the method: as §3
[34] = tested on: Curvularia lunata; assay: Antifungal activity against Curvularia lunata MTCC 581 after 48 hrs; type: functional; details: MTCC 581, 48 h
[35] = tested on: Aspergillus flavus; assay: Antifungal activity against Aspergillus flavus MTCC 1021 after 48 hrs; type: functional
[36] = tested on: Trichoderma viride; assay: Antifungal activity against Trichoderma viride MTCC 1107 assessed as zone of inhibition at 20 uM after 48 hrs by disc diffusion method; type: functional; summary of the method: as §3
[37] = tested on: HCT-116; assay: Cytotoxicity against human HCT116 cells after 24 hrs by MTT assay; type: functional, cell-based; summary of the method: as §4
[38] = ATCC 15499, 24 h, read-out: DIZ
[39] = ATCC 11632, 24 h, read-out: DIZ
[40] = ATCC 35218, 24 h, read-out: DIZ

SMILES: O=C(O)c1cn(C2CC2)c2cc(N3CCNCC3)c(F)cc2c1=O [CIPROFLOXACIN]
- MIC [1]: 1.25 µM (≈ 0.414 µg/mL)
- MIC [2]: 2.5 µM (≈ 0.828 µg/mL)
- zone of inhibition at 40 µM ([3]; MTCC 7350, 24 h, read-out: DIZ): 34 mm
- zone of inhibition at 20 µM [4, 38]: 31 mm
- MIC [5]: 1.25 µM (≈ 0.414 µg/mL)
- zone of inhibition at 20 µM ([6]; MTCC 7350, 24 h, read-out: DIZ): 32 mm
- zone of inhibition at 40 µM [7, 39]: 32 mm
- zone of inhibition at 40 µM [8]: 44 mm
- zone of inhibition at 20 µM [9]: 37 mm
- zone of inhibition at 80 µM [10]: 38 mm
- zone of inhibition at 20 µM [11, 39]: 29 mm
- zone of inhibition at 80 µM [12]: 36 mm
- MIC [13]: 1.25 µM (≈ 0.414 µg/mL)
- zone of inhibition at 40 µM [14, 40]: 32 mm
- MIC [15]: 0.63 µM (≈ 0.209 µg/mL)
- zone of inhibition at 80 µM [16]: 36 mm
- zone of inhibition at 80 µM [17]: 37 mm
- zone of inhibition at 40 µM [18, 38]: 34 mm
- zone of inhibition at 80 µM [19]: 52 mm
- zone of inhibition at 20 µM [20, 40]: 29 mm

SMILES: COc1cc(/C=C/c2noc(/C=C/c3ccc(O)c(OC)c3)c2/N=N/c2ccc(S(=O)(=O)Nc3cc(C)on3)cc2)ccc1O
- zone of inhibition at 80 µM [21]: 12 mm
- MIC [22]: > 80 µM
- inhibition in vivo at 200 mg/kg [23]: 22.5%
- MIC [1]: > 80 µM
- inhibition zone (IZ) [24]: inactive
- diameter of the inhibition zone (DIZ) [3]: inactive
- diameter of the inhibition zone (DIZ) [4]: inactive
- zone of inhibition at 80 µM [25]: 12 mm
- MIC [5]: > 80 µM
- diameter of the inhibition zone (DIZ) [6]: inactive
- inhibition zone (IZ) [26]: inactive
- MIC [27]: inactive
- diameter of the inhibition zone (DIZ) [7]: inactive
- IC50 [28]: Not Active
- inhibition zone (IZ) [29]: inactive
- IC50 [30]: Not Active
- zone of inhibition at 80 µM [10]: 9 mm
- diameter of the inhibition zone (DIZ) [11]: inactive
- zone of inhibition at 40 µM [31]: 9 mm
- zone of inhibition at 80 µM [12]: 9 mm
- MIC [13]: > 80 µM
- diameter of the inhibition zone (DIZ) [14]: inactive
- MIC [15]: > 80 µM
- IC50 [32]: Not Active
- zone of inhibition at 40 µM [33]: 9 mm
- MIC [34]: > 80 µM
- zone of inhibition at 80 µM [16]: 9 mm
- MIC [35]: inactive
- zone of inhibition at 80 µM [17]: 9 mm
- inhibition zone (IZ) [36]: inactive
- diameter of the inhibition zone (DIZ) [18]: inactive
- IC50 [37]: Not Active
- diameter of the inhibition zone (DIZ) [20]: inactive
